Measured values published in ChEMBL document CHEMBL3098054, “The synthesis of novel taxoids for oral administration” (Bioorg Med Chem, 2014).

How the values were obtained:
DU-145 = assay: Cytotoxicity against human DU145 cells at 1 uM after 72 hrs by MTT assay; type: functional; details: DU-145, 72 h, read-out: GI
How it was run: (§1)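 Cells plated at 2000–5000/well, attached overnight at 37 °C. DMSO stocks (100 mM) serially diluted in medium to a final 1 µM, tested in duplicate wells. Exposure 72 h at 37 °C, 5% CO₂. MTT (5 mg/mL, 10 µL) added for 4 h. Lysis in 10% SDS / 5% isopropanol / 0.012 N HCl, then OD read at 580–680 nm.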

NCI-H460 = assay: Cytotoxicity against human NCI-H460 cells at 1 uM after 72 hrs by MTT assay; type: functional; details: NCI-H460, 72 h, read-out: GI; how it was run: as §1
HeLa = assay: Cytotoxicity against human HeLa cells at 1 uM after 72 hrs by MTT assay; type: functional; details: read-out: GI; how it was run: as §1
HT-29 = assay: Cytotoxicity against human HT-29 cells at 1 uM after 72 hrs by MTT assay; type: functional; details: HT-29, 72 h, read-out: GI; how it was run: as §1
A2780 = assay: Cytotoxicity against human A2780 cells at 1 uM after 72 hrs by MTT assay; type: functional; details: A2780, 72 h, read-out: GI; how it was run: as §1
MCF7 [1] = assay: Cytotoxicity against human MCF7 cells at 1 uM after 72 hrs by MTT assay; type: functional; details: MCF7, 72 h, read-out: GI; how it was run: as §1
A-375 = assay: Cytotoxicity against human A375 cells at 1 uM after 72 hrs by MTT assay; type: functional; details: A-375, 72 h, read-out: GI
How it was run: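 Cells plated at 2000–5000/well, attached overnight at 37 °C. DMSO stocks (100 mM) serially diluted in medium to a final 1 µM, tested in duplicate wells. MTT (5 mg/mL, 10 µL) added for 4 h. Lysis in 10% SDS / 5% isopropanol / 0.012 N HCl, then OD read at 580–680 nm.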

HL-60 = assay: Cytotoxicity against human HL60 cells at 1 uM after 72 hrs by MTT assay; type: functional; details: HL-60, 72 h, read-out: GI; how it was run: as §1
[2] = Apparent permeability from apical to basolateral side in human Caco2 cells at 10 uM after 90 mins by LC-MS/MS analysis; type: ADME, cell-based, Caco-2; details: Caco-2
MCF7 [3] = assay: Cytotoxicity against human MCF7 cells after 72 hrs by MTT assay; type: functional, cell-based; details: MCF7, 72 h
How it was run: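 MCF-7 cells exposed to compound for 72 h and read by MTT. At least six replicate wells per assay, run on three separate occasions. IC₅₀ given as mean with standard deviation.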

## CO[C@H]1C(=O)[C@]2(C)[C@@H](OC)C[C@H]3OC[C@@]3(OC(C)=O)[C@H]2[C@H](OC(=O)c2ccccc2)[C@]2(O)C[C@H](OC(=O)[C@H](O)[C@@H](NC(=O)c3ccccc3)c3ccccc3)C(C)=C1C2(C)C
DU-145
  inhibition of growth at 1 µM: 86.4%
NCI-H460
  inhibition of growth at 1 µM: 85%
HeLa
  inhibition of growth at 1 µM: 102%
HT-29
  inhibition of growth at 1 µM: 87.5%
A2780
  inhibition of growth at 1 µM: 95.2%
MCF7 [1]
  inhibition of growth at 1 µM: 92.1%
A-375
  inhibition of growth at 1 µM: 89.7%
HL-60
  inhibition of growth at 1 µM: 97.2%

## CO[C@H]1C(=O)[C@]2(C)CC[C@H]3OC[C@@]3(OC(C)=O)[C@H]2[C@H](OC(=O)c2ccccc2)[C@]2(O)C[C@H](OC(=O)[C@H](O)[C@@H](NC(=O)OC(C)(C)C)c3ccccc3)C(C)=C1C2(C)C
HeLa
  inhibition of growth at 1 µM: 101%
[2]
  Papp A→B at 1.5 h, 10 µM: 3.64 ×10⁻⁶ cm/s
MCF7 [3]
  IC50: 3.33 nM

## CO[C@H]1C[C@H]2OC[C@@]2(OC(C)=O)[C@H]2[C@H](OC(=O)c3ccccc3)[C@]3(O)C[C@H](OC(=O)[C@H](O)[C@@H](NC(=O)c4ccccc4)c4ccccc4)C(C)=C([C@@H](OC(=O)N(C)C)C(=O)[C@]12C)C3(C)C
DU-145
  inhibition of growth at 1 µM: 87.1%
NCI-H460
  inhibition of growth at 1 µM: 86.5%
HeLa
  inhibition of growth at 1 µM: 102%
HT-29
  inhibition of growth at 1 µM: 87.9%
[2]
  Papp A→B at 1.5 h, 10 µM: 2.94 ×10⁻⁶ cm/s
A2780
  inhibition of growth at 1 µM: 96.3%
MCF7 [1]
  inhibition of growth at 1 µM: 85.7%
A-375
  inhibition of growth at 1 µM: 87.7%
HL-60
  inhibition of growth at 1 µM: 97.5%

## CO[C@H]1C[C@H]2OC[C@@]2(OC(C)=O)[C@H]2[C@H](OC(=O)c3ccccc3)[C@]3(O)C[C@H](OC(=O)[C@H](O)[C@@H](NC(=O)OC(C)(C)C)c4ccccn4)C(C)=C([C@@H](OC(=O)N(C)C)C(=O)[C@]12C)C3(C)C
HeLa
  inhibition of growth at 1 µM: 100%
[2]
  Papp A→B at 1.5 h, 10 µM: 3.02 ×10⁻⁶ cm/s

## COC(=O)O[C@H]1C(=O)[C@]2(C)[C@@H](OC)C[C@H]3OC[C@@]3(OC(C)=O)[C@H]2[C@H](OC(=O)c2ccccc2)[C@]2(O)C[C@H](OC(=O)[C@H](O)[C@@H](NC(=O)c3ccccc3)c3ccccc3)C(C)=C1C2(C)C
DU-145
  inhibition of growth at 1 µM: 86.2%
NCI-H460
  inhibition of growth at 1 µM: 86.4%
HeLa
  inhibition of growth at 1 µM: 101%
HT-29
  inhibition of growth at 1 µM: 88.8%
[2]
  Papp A→B at 1.5 h, 10 µM: 4.38 ×10⁻⁶ cm/s
A2780
  inhibition of growth at 1 µM: 95.8%
MCF7 [1]
  inhibition of growth at 1 µM: 95.5%
A-375
  inhibition of growth at 1 µM: 94.2%
HL-60
  inhibition of growth at 1 µM: 96.8%

## CO[C@H]1C(=O)[C@]2(C)[C@@H](OC(=O)N(C)C)C[C@H]3OC[C@@]3(OC(C)=O)[C@H]2[C@H](OC(=O)c2ccccc2)[C@]2(O)C[C@H](OC(=O)[C@H](O)[C@@H](NC(=O)OC(C)(C)C)c3ccccn3)C(C)=C1C2(C)C
HeLa
  inhibition of growth at 1 µM: 103%
[2]
  Papp A→B at 1.5 h, 10 µM: 4.41 ×10⁻⁶ cm/s
MCF7 [3]
  IC50: 46.6 nM

## COC(=O)O[C@H]1C[C@H]2OC[C@@]2(OC(C)=O)[C@H]2[C@H](OC(=O)c3ccccc3)[C@]3(O)C[C@H](OC(=O)[C@H](O)[C@@H](NC(=O)c4ccccc4)c4ccccc4)C(C)=C([C@@H](OC)C(=O)[C@]12C)C3(C)C
DU-145
  inhibition of growth at 1 µM: 88.3%
NCI-H460
  inhibition of growth at 1 µM: 90.3%
HeLa
  inhibition of growth at 1 µM: 102%
HT-29
  inhibition of growth at 1 µM: 89.7%
[2]
  Papp A→B at 1.5 h, 10 µM: 3.32 ×10⁻⁶ cm/s
A2780
  inhibition of growth at 1 µM: 96.9%
MCF7 [1]
  inhibition of growth at 1 µM: 107%
A-375
  inhibition of growth at 1 µM: 94%
HL-60
  inhibition of growth at 1 µM: 97.8%

## COC(=O)O[C@H]1C[C@H]2OC[C@@]2(OC(C)=O)[C@H]2[C@H](OC(=O)c3ccccc3)[C@]3(O)C[C@H](OC(=O)[C@H](O)[C@@H](NC(=O)OC(C)(C)C)c4ccccn4)C(C)=C([C@@H](OC)C(=O)[C@]12C)C3(C)C
HeLa
  inhibition of growth at 1 µM: 102%
[2]
  Papp A→B at 1.5 h, 10 µM: 4.53 ×10⁻⁶ cm/s

## CO[C@H]1C(=O)[C@]2(C)[C@@H](OC)C[C@H]3OC[C@@]3(OC(C)=O)[C@H]2[C@H](OC(=O)c2ccccc2)[C@]23OC(=O)O[C@H]2[C@H](OC(=O)[C@H](O)[C@@H](NC(=O)OC(C)(C)C)c2ccccn2)C(C)=C1C3(C)C
[2]
  Papp A→B at 1.5 h, 10 µM: 3.66 ×10⁻⁶ cm/s
MCF7 [3]
  IC50: 3.4 nM

## CO[C@H]1C(=O)[C@]2(C)[C@@H](OC)C[C@H]3OC[C@@]3(OC(C)=O)[C@H]2[C@H](OC(=O)c2ccccc2)[C@]23OC(=O)O[C@H]2[C@H](OC(=O)[C@H](O)[C@H](CC(C)C)NC(=O)OC(C)(C)C)C(C)=C1C3(C)C
[2]
  Papp A→B at 1.5 h, 10 µM: 2.57 ×10⁻⁶ cm/s
MCF7 [3]
  IC50: 4.04 nM

## CO[C@H]1C[C@H]2OC[C@@]2(OC(C)=O)[C@H]2[C@H](OC(=O)c3ccccc3)[C@]34OC(=O)O[C@H]3[C@H](OC(=O)[C@H](O)[C@@H](NC(=O)OC(C)(C)C)c3ccccn3)C(C)=C([C@@H](OC(=O)N(C)C)C(=O)[C@]12C)C4(C)C
[2]
  Papp A→B at 1.5 h, 10 µM: 4.68 ×10⁻⁶ cm/s
MCF7 [3]
  IC50: 14.3 nM

## CO[C@H]1C[C@H]2OC[C@@]2(OC(C)=O)[C@H]2[C@H](OC(=O)c3ccccc3)[C@]34OC(=O)O[C@H]3[C@H](OC(=O)[C@H](O)[C@H](CC(C)C)NC(=O)OC(C)(C)C)C(C)=C([C@@H](OC(=O)N(C)C)C(=O)[C@]12C)C4(C)C
[2]
  Papp A→B at 1.5 h, 10 µM: 1.07 ×10⁻⁶ cm/s
MCF7 [3]
  IC50: 6.44 nM

## COC(=O)O[C@H]1C(=O)[C@]2(C)[C@@H](OC)C[C@H]3OC[C@@]3(OC(C)=O)[C@H]2[C@H](OC(=O)c2ccccc2)[C@]23OC(=O)O[C@H]2[C@H](OC(=O)[C@H](O)[C@@H](NC(=O)OC(C)(C)C)c2ccccc2)C(C)=C1C3(C)C
[2]
  Papp A→B at 1.5 h, 10 µM: < 1.43 ×10⁻⁶ cm/s
MCF7 [3]
  IC50: 3.24 nM

## CO[C@H]1C(=O)[C@]2(C)[C@@H](OC(=O)N(C)C)C[C@H]3OC[C@@]3(OC(C)=O)[C@H]2[C@H](OC(=O)c2ccccc2)[C@]23OC(=O)O[C@H]2[C@H](OC(=O)[C@H](O)[C@@H](NC(=O)OC(C)(C)C)c2ccccc2)C(C)=C1C3(C)C
DU-145
  inhibition of growth at 1 µM: 90.7%
NCI-H460
  inhibition of growth at 1 µM: 86.2%
HeLa
  inhibition of growth at 1 µM: 100%
HT-29
  inhibition of growth at 1 µM: 87.4%
[2]
  Papp A→B at 1.5 h, 10 µM: < 1.67 ×10⁻⁶ cm/s
A2780
  inhibition of growth at 1 µM: 95.9%
MCF7 [1]
  inhibition of growth at 1 µM: 84.7%
A-375
  inhibition of growth at 1 µM: 93.1%
MCF7 [3]
  IC50: 15.4 nM
HL-60
  inhibition of growth at 1 µM: 97.5%

## CO[C@H]1C(=O)[C@]2(C)[C@@H](OC(=O)N(C)C)C[C@H]3OC[C@@]3(OC(C)=O)[C@H]2[C@H](OC(=O)c2ccccc2)[C@]23OC(=O)O[C@H]2[C@H](OC(=O)[C@H](O)[C@@H](NC(=O)OC(C)(C)C)c2ccccn2)C(C)=C1C3(C)C
[2]
  Papp A→B at 1.5 h, 10 µM: 2.46 ×10⁻⁶ cm/s
MCF7 [3]
  IC50: 18.2 nM

## COC(=O)O[C@H]1C[C@H]2OC[C@@]2(OC(C)=O)[C@H]2[C@H](OC(=O)c3ccccc3)[C@]34OC(=O)O[C@H]3[C@H](OC(=O)[C@H](O)[C@@H](NC(=O)OC(C)(C)C)c3ccccc3)C(C)=C([C@@H](OC)C(=O)[C@]12C)C4(C)C
[2]
  Papp A→B at 1.5 h, 10 µM: 3.93 ×10⁻⁶ cm/s
MCF7 [3]
  IC50: 3.84 nM

## CO[C@H]1C(=O)[C@]2(C)[C@@H](OC)C[C@H]3OC[C@@]3(OC(C)=O)[C@H]2[C@H](OC(=O)c2ccccc2)[C@]2(O)C[C@H](OC(=O)[C@H](O)[C@@H](NC(=O)OC(C)(C)C)c3ccccc3)C(C)=C1C2(C)C [CABAZITAXEL]
DU-145
  inhibition of growth at 1 µM: 83.1%
NCI-H460
  inhibition of growth at 1 µM: 79.8%
HeLa
  inhibition of growth at 1 µM: 98.2%
HT-29
  inhibition of growth at 1 µM: 87.2%
[2]
  Papp A→B at 1.5 h, 10 µM: 3.73 ×10⁻⁶ cm/s
A2780
  inhibition of growth at 1 µM: 93.8%
MCF7 [1]
  inhibition of growth at 1 µM: 88.5%
A-375
  inhibition of growth at 1 µM: 97%
HL-60
  inhibition of growth at 1 µM: 97.8%

## CC[C@H]1OC(=O)[C@H](C)[C@@H](O[C@H]2C[C@@](C)(OC)[C@@H](O)[C@H](C)O2)[C@H](C)[C@@H](O[C@@H]2O[C@H](C)C[C@H](N(C)C)[C@H]2O)[C@](C)(O)C[C@@H](C)C(=O)[C@H](C)[C@@H](O)[C@]1(C)O [ERYTHROMYCIN]
[2]
  Papp A→B at 1.5 h, 10 µM: 0.58 ×10⁻⁶ cm/s
